Assay results from ChEMBL document CHEMBL1156246 (J Med Chem, 2009).
The source made the active and inactive calls. No cut-off for these calls is given here.

Assays:
[1] = target: Dihydropyrimidinase-related protein 2 (Mus musculus) (UniProt O08553); test: Binding affinity to CRMP2 in ICR mouse brain […] at 5 uM by mass spectrometry in presence of rhodamine-containing 4-(3-azidopropylcarbamoyl)-2-(3,6-bis(dimethylamino)xanthylium-9-yl)benzoate; assay type: tissue-based
Procedure, shortened: (§1)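 Brain soluble fraction from male 2-month ICR mice was Dounce-homogenized in 50 mM HEPES pH 7.4 and spun at 1200 × g then 100,000 × g at 4 °C. The fraction was exchanged into HEPES pH 8.0 at 2.0 mg/mL, treated with agent (5 μM, 30 min, room temperature), then clicked to rhodamine-azide (50 μM) with TCEP 1 mM, TBTA 200 μM and CuSO4 1 mM for 1 h. After SDS-PAGE, the ~62 kDa band was trypsin-digested, iTRAQ-labelled and analysed by LC-MS/MS.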

Mus musculus [2] = test: Anticonvulsant activity in ip dosed albino mouse assessed as protection against subcutaneous metrazole-induced seizures; assay type: functional, organism-based
Procedure, shortened: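 Male albino Carworth Farms No. 1 mice, dosed intraperitoneally; subcutaneous metrazol seizure model run by previously reported methods under the NIH Anticonvulsant Screening Program; protection against seizures scored.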

[3] = Neurotoxicity in ip dosed albino mouse by rotarod test; assay type: toxicity, organism-based; conditions: in vivo
[4] = target: Dihydropyrimidinase-related protein 2 (Mus musculus) (UniProt O08553); test: Binding affinity to CRMP2 in ICR mouse brain […] at 5 uM by in-gel tryptic digestion analysis in presence of rhodamine-containing 4-(3-azidopropylcarbamoyl)-2-(3,6-bis(dimethylamino)xanthylium-9-yl)benzoate; assay type: tissue-based; procedure, shortened: as §1
[5] = target: Dihydropyrimidinase-related protein 2 (Mus musculus) (UniProt O08553); test: Binding affinity to CRMP2 in ICR mouse brain […] at 5 uM by Western blot analysis in presence of rhodamine-containing 4-(3-azidopropylcarbamoyl)-2-(3,6-bis(dimethylamino)xanthylium-9-yl)benzoate; assay type: tissue-based
Rattus norvegicus [6] = test: Anticonvulsant activity in po dosed Sprague-Dawley rat assessed as protection against subcutaneous metrazole-induced seizures; assay type: functional, organism-based
Procedure, shortened: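 Male albino Sprague-Dawley rats, oral dosing; subcutaneous metrazol seizure test by previously reported methods within the NIH Anticonvulsant Screening Program.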

Mus musculus [7] = test: Anticonvulsant activity in ip dosed albino mouse assessed as protection against maximal electroshock-induced seizures; assay type: functional
Procedure, shortened: (§2)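 Male rodents screened through the NIH Anticonvulsant Screening Program: albino Carworth Farms No. 1 mice given compound ip, albino Sprague-Dawley rats given compound po. Maximal electroshock test: tonic hindlimb seizures were induced by corneal electrical stimulation. ED50 is given in mg/kg.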

Rattus norvegicus [8] = test: Anticonvulsant activity in po dosed Sprague-Dawley rat assessed as protection against maximal electroshock-induced seizures; assay type: functional; procedure, shortened: as §2
[9] = Neurotoxicity in po dosed Sprague-Dawley rat by rotarod test; assay type: toxicity, organism-based; conditions: in vivo
Mus musculus [10] = test: Anticonvulsant activity against maximal electroshock-induced seizures in ip dosed albino mouse assessed as time of peak effect; assay type: functional
[11] = target: Dihydropyrimidinase-related protein 2 (Mus musculus) (UniProt O08553); test: Binding affinity to CRMP2 in ICR mouse brain […] at 5 uM by Western blot analysis in presence of rhodamine-containing 4-(3,6,9,12-tetraoxapentadec-14-ynylcarbamoyl)-2-(3,6-bis(dimethylamino)xanthylium-9-yl)benzoate; assay type: tissue-based
Procedure, shortened: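 Soluble brain proteome from male 2-month ICR mice was Dounce-homogenized in 50 mM HEPES pH 7.4. It was spun at 1200 × g for 12 min, then at 100,000 × g for 1 h at 4 °C, and exchanged into pH 8.0 HEPES. Aliquots (2.0 mg/mL protein) got 5 μM agent for 30 min at RT. Click reaction used rhodamine-alkyne 50 μM, TCEP 1 mM, TBTA 200 μM, CuSO4 1 mM, 1 h RT. Read-out: SDS-PAGE, in-gel fluorescence (ex 555/em 580 nm).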

Mus musculus [12] = test: Anticonvulsant activity in ip dosed albino mouse assessed as protection against 6 Hz electric shock-induced seizures; assay type: functional
Procedure, shortened: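 6 Hz psychomotor seizure test in mice dosed ip, with stimulation at 32 mA.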

Mus musculus [13] = test: Protective index, ratio of TD50 for ip dosed albino mouse to ED50 for protection against maximal electroshock-induced seizures in ip dosed albino mouse; assay type: functional
Mus musculus [14] = test: Anticonvulsant activity against 6 Hz electric shock-induced seizures in ip dosed albino mouse assessed as time of peak effect; assay type: functional
Mus musculus [15] = test: Neurotoxicity in ip dosed albino mouse assessed as time of peak effect by rotarod test; assay type: toxicity, organism-based; conditions: in vivo
Rattus norvegicus [16] = test: Neurotoxicity in po dosed Sprague-Dawley rat assessed as time of peak effect by rotarod test; assay type: toxicity, organism-based; conditions: in vivo
Rattus norvegicus [17] = test: Anticonvulsant activity against maximal electroshock-induced seizures in po dosed Sprague-Dawley rat assessed as time of peak effect; assay type: functional
Rattus norvegicus [18] = test: Toxicity in Sprague-Dawley rat assessed as occurrence of ataxia at 300 mg/kg, po; assay type: organism-based; design: dose 300 mg/kg, route oral; conditions: in vivo
Rattus norvegicus [19] = test: Protective index, ratio of TD50 for po dosed Sprague-Dawley rat to ED50 for protection against maximal electroshock-induced seizures in po dosed Sprague-Dawley rat; assay type: functional

Structure (SMILES)	Activity [1]	Activity (Mus musculus [2])	TD50 [3] [mg/kg]	Activity [4]	Activity [5]	Activity (Rattus norvegicus [6])	ED50 (Mus musculus [7]) [mg/kg]	ED50 (Rattus norvegicus [8]) [mg/kg]	TD50 [9] [mg/kg]	Time (Mus musculus [10]) [h]	Activity [11]	ED50 (Mus musculus [12]) [mg/kg]	Ratio TD50/ED50 (Mus musculus [13])	Time (Mus musculus [14]) [h]	Time (Mus musculus [15]) [h]	Time (Rattus norvegicus [16]) [h]	Time (Rattus norvegicus [17]) [h]	Activity (Rattus norvegicus [18])	Ratio TD50/ED50 (Rattus norvegicus [19])
C#CCOC[C@H](NC(C)=O)C(=O)NCc1ccc(N=C=S)cc1	Active	inactive	> 300	Active	Active	inactive	> 300	–	–	–	–	–	–	–	–	–	–	–	–
CC(=O)N[C@@H](CO)C(=O)NCc1ccc(N=C=S)cc1	–	inactive	30	–	–	inactive	100	180	> 30	–	–	–	–	–	–	–	–	–	–
CC(=O)N[C@@H](COCCN=[N+]=[N-])C(=O)NCc1ccccc1	–	inactive	> 300	–	–	inactive	> 300	–	–	–	–	–	–	–	–	–	–	–	–
CC(=O)N[C@@H](COCCN=[N+]=[N-])C(=O)NCc1ccc(N=C=S)cc1	–	inactive	300	–	–	inactive	100	–	–	0.25	Active	–	–	–	–	–	–	–	–
C#CCOC[C@@H](NC(C)=O)C(=O)NCc1ccc(N=C=S)cc1	Active	inactive	110	Active	Active	inactive	45	> 30	> 30	1	–	53	2.4	0.5	0.25	–	–	–	–
C#Cc1ccc(CNC(=O)[C@@H](COCCN=C=S)NC(C)=O)cc1	–	inactive	–	–	inactive	inactive	–	–	–	–	–	–	–	–	–	–	–	–	–
CC(=O)N[C@H](COCCN=C=S)C(=O)NCc1ccccc1	–	inactive	30	–	–	inactive	> 300	< 30	> 30	0.5	–	–	–	–	–	4	4	–	–
CC(=O)N[C@@H](COCCN=C=S)C(=O)NCc1ccccc1	–	inactive	30	–	–	inactive	> 300	< 30	–	0.5	–	–	–	–	0.5	–	4	–	–
CC(=O)N[C@H](COCCN=[N+]=[N-])C(=O)NCc1ccccc1	–	inactive	100	–	–	inactive	100	> 40	> 30	4	–	44	–	0.5	4	–	0.25	–	–
C#Cc1ccc(CNC(=O)[C@H](COC)NC(C)=O)cc1	–	inactive	300	–	–	inactive	> 300	–	–	0.5	–	–	–	–	0.5	–	–	–	–
O=C1NC(=O)C(c2ccccc2)(c2ccccc2)N1 [PHENYTOIN]	–	inactive	–	–	–	inactive	–	> 30	–	2	–	–	–	–	2	–	4	Non-toxic	–
C#CCOC[C@@H](NC(C)=O)C(=O)NCc1ccccc1	–	inactive	59	–	–	inactive	16	7.9	> 500	0.25	–	29	3.7	0.5	0.25	–	0.5	–	>63
CC(=O)N[C@H](COCCN=[N+]=[N-])C(=O)NCc1ccc(N=C=S)cc1	–	inactive	100	–	–	inactive	100	–	–	4	Active	–	–	–	0.5	–	–	–	–
C#Cc1ccc(CNC(=O)[C@@H](COC)NC(C)=O)cc1	–	inactive	10	–	–	inactive	3	–	< 30	0.5	–	–	–	–	0.5	0.5	–	–	–
C#CCOC[C@H](NC(C)=O)C(=O)NCc1ccccc1	–	inactive	> 300	–	–	inactive	> 300	30	> 30	–	–	> 30	–	–	–	–	–	–	–
COC[C@@H](NC(C)=O)C(=O)NCc1ccccc1 [LACOSAMIDE]	–	inactive	–	–	–	inactive	–	4.2	> 250	0.5	–	10	–	–	0.25	0.5	0.5	–	–
CC(=O)N[C@H](CO)C(=O)NCc1ccc(N=C=S)cc1	–	inactive	47	–	–	inactive	24	4.2	> 250	0.5	–	–	2	–	0.25	–	4	–	>59
CCCC(CCC)C(=O)[O-].[Na+] [VALPROATE SODIUM]	–	inactive	–	–	–	inactive	270	–	–	0.25	–	–	–	–	0.25	0.5	0.5	–	–
CCC1(c2ccccc2)C(=O)NC(=O)NC1=O [PHENOBARBITAL]	–	inactive	–	–	–	inactive	22	9.1	–	1	–	–	–	–	0.5	0.5	5	–	–
C#Cc1ccc(CNC(=O)[C@H](COCCN=C=S)NC(C)=O)cc1	–	inactive	–	–	inactive	inactive	–	–	–	–	–	–	–	–	–	–	–	–	–
